Results published in ChEMBL document CHEMBL3797186, “Single Residue Substitutions That Confer Voltage-Gated Sodium Ion Channel Subtype Selectivity in the NaV1.7 Inhibitory Peptide GpTx-1” (J Med Chem, 2016).
Positions of bridges follow the written chain, without caps; N, C: chain ends. Residues, ends and D or L forms follow the SMILES beside them.

Target: Sodium channel protein type 5 subunit alpha (Homo sapiens, UniProt Q14524)
Assay: Inhibition of human Nav1.5 expressed in HEK293 cells assessed as inward peak current by ion-works quattro patch clamp electrophysiology method
Type: cell-based
In short: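 Stable HEK293 line expressing human NaV1.5, recorded by population patch clamp on the IonWorks Quattro.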

Sequence of Sodium channel protein type 5 subunit alpha (Q14524 whole entry): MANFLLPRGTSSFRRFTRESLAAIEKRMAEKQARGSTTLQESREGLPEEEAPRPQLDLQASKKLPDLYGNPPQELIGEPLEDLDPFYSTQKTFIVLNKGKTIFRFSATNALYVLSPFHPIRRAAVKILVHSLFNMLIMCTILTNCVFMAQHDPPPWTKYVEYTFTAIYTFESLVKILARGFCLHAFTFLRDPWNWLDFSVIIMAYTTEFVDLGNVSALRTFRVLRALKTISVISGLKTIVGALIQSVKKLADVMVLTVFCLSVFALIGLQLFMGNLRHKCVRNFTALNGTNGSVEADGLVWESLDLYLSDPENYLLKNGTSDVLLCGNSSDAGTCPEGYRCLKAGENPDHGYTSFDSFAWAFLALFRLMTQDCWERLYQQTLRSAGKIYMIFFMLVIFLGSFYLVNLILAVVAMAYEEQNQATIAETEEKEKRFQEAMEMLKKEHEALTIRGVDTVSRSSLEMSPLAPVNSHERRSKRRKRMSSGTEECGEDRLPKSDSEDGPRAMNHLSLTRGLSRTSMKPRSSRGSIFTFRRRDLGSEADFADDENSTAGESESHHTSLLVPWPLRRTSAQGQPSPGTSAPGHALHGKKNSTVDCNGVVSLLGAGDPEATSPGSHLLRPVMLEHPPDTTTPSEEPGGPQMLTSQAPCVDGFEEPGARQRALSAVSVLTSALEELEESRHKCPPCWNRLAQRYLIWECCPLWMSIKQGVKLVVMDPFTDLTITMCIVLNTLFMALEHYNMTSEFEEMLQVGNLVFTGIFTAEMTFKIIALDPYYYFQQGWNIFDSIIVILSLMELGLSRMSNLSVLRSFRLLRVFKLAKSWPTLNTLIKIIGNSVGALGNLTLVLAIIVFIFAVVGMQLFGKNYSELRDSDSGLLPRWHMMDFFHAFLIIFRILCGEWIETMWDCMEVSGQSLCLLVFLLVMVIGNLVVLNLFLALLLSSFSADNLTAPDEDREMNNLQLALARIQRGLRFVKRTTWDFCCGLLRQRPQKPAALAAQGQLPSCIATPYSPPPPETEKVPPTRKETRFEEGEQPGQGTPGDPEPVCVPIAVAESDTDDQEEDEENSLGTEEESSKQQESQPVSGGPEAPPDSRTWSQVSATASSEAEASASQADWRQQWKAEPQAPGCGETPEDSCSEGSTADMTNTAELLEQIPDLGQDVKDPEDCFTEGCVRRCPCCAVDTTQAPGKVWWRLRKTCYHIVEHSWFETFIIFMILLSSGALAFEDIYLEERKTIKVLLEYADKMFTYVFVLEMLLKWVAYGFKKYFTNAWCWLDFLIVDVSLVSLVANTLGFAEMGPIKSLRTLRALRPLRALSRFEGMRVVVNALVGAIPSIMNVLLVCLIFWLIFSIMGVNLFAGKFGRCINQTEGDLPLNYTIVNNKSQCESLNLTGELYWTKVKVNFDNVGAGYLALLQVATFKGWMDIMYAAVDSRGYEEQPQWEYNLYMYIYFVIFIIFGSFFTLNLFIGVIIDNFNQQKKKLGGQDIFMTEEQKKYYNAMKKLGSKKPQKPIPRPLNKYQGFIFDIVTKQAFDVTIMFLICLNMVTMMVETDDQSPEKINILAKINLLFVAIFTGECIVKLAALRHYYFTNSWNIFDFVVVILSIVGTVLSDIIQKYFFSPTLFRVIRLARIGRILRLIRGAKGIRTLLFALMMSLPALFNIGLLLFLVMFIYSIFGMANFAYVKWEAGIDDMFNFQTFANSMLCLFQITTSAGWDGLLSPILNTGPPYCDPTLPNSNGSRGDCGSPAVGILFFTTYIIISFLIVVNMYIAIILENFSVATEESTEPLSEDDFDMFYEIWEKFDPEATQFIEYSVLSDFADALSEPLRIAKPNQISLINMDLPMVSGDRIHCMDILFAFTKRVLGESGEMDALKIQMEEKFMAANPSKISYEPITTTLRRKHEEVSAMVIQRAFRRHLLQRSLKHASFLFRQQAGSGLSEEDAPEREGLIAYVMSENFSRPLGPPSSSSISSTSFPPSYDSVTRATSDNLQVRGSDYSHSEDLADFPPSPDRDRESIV

Row | SMILES | IC50 [µM]
1 | CC[C@H](C)[C@@H]1NC(=O)[C@@H]2CSSC[C@@H]3NC(=O)[C@H](C(C)C)NC(=O)[C@H](CC(C)C)NC(=O)[C@H](CC(N)=O)NC(=O)[C@@H]4CCCN4C(=O)[C@H](CCCNC(=N)N)NC(=O)[C@H](CSSC[C@H](NC(=O)[C@@H](N)CC(=O)O)C(=O)N[C@@H](CC(C)C)C(=O)NCC(=O)N[C@@H](Cc4ccccc4)C(=O)N[C@@H](CCSC)C(=O)N[C@@H](CCCNC(=N)N)C(=O)N[C@@H](CCCCN)C(=O)N2)NC(=O)[C@H](CSSC[C@@H](C(=O)N[C@@H](CCCCN)C(=O)N[C@@H](Cc2ccc(O)cc2)C(=O)N[C@H](C(=O)N[C@@H](Cc2ccccc2)C(N)=O)C(C)C)NC(=O)[C@H](Cc2c[nH]c4ccccc24)NC(=O)[C@H](CCC(=O)O)NC(=O)[C@H](Cc2cnc[nH]2)NC(=O)[C@H]([C@@H](C)O)NC(=O)[C@H](CCCNC(=N)N)NC(=O)[C@H](CO)NC3=O)NC(=O)[C@H](CCCCN)NC(=O)[C@H](CC(=O)O)NC(=O)[C@H](CC(N)=O)NC(=O)[C@H](CC(=O)O)NC(=O)[C@@H]2CCCN2C1=O (H-DCLGFMRKCIPDNDKCCRPNLVCSRTHEWCKYVF-NH2; disulfide 2-17, 9-23, 16-30) | > 5
2 | CC[C@H](C)[C@@H]1NC(=O)[C@@H]2CSSC[C@@H]3NC(=O)[C@H](C(C)C)NC(=O)[C@H](CC(C)C)NC(=O)[C@H](CC(N)=O)NC(=O)[C@@H]4CCCN4C(=O)[C@H](CCCNC(=N)N)NC(=O)[C@H](CSSC[C@H](NC(=O)[C@@H](N)CC(=O)O)C(=O)N[C@@H](CC(C)C)C(=O)NCC(=O)N[C@@H](Cc4ccccc4)C(=O)N[C@@H](CCSC)C(=O)N[C@@H](CCCNC(=N)N)C(=O)N[C@@H](CCCCN)C(=O)N2)NC(=O)[C@H](CSSC[C@@H](C(=O)N[C@@H](CCCCN)C(=O)N[C@@H](Cc2ccc(O)cc2)C(=O)N[C@H](C(=O)N[C@@H](Cc2ccccc2)C(N)=O)C(C)C)NC(=O)[C@H](Cc2c[nH]c4ccccc24)NC(=O)[C@H](CCCCN)NC(=O)[C@H](Cc2c[nH]cn2)NC(=O)[C@H]([C@@H](C)O)NC(=O)[C@H](CCCNC(=N)N)NC(=O)[C@H](CO)NC3=O)NC(=O)[C@H](CCC(=O)O)NC(=O)[C@H](CC(=O)O)NC(=O)[C@H](CC(N)=O)NC(=O)[C@H](CC(=O)O)NC(=O)[C@@H]2CCCN2C1=O (H-DCLGFMRKCIPDNDECCRPNLVCSRTHKWCKYVF-NH2; disulfide 2-17, 9-23, 16-30) | > 5
3 | CSCC[C@@H]1NC(=O)[C@H](Cc2ccccc2)NC(=O)CNC(=O)[C@H](CC(C)C)NC(=O)[C@@H](NC(=O)[C@@H](N)CC(=O)O)CSSC[C@@H]2NC(=O)[C@@H]3CSSC[C@@H](C(=O)N[C@@H](CCCCN)C(=O)N[C@@H](Cc4ccc(O)cc4)C(=O)N[C@H](C(=O)N[C@@H](Cc4ccccc4)C(N)=O)C(C)C)NC(=O)[C@H](Cc4c[nH]c5ccccc45)NC(=O)[C@H](CCCCN)NC(=O)[C@H](Cc4cnc[nH]4)NC(=O)[C@H]([C@@H](C)O)NC(=O)[C@H](CCCNC(=N)N)NC(=O)[C@H](CO)NC(=O)[C@H](CSSC[C@H](NC(=O)[C@H](CCCCN)NC(=O)[C@H](CCCNC(=N)N)NC1=O)C(=O)N[C@@H]([C@@H](C)O)C(=O)N1CCC[C@H]1C(=O)N[C@@H](CC(=O)O)C(=O)N[C@@H](CC(N)=O)C(=O)N[C@@H](CC(=O)O)C(=O)N[C@@H](CCCCN)C(=O)N3)NC(=O)[C@H](C(C)C)NC(=O)[C@H](CC(C)C)NC(=O)[C@H](CC(N)=O)NC(=O)[C@@H]1CCCN1C(=O)[C@H](CCCNC(=N)N)NC2=O (H-DCLGFMRKCTPDNDKCCRPNLVCSRTHKWCKYVF-NH2; disulfide 2-17, 9-23, 16-30) | > 5
4 | CC[C@H](C)[C@@H]1NC(=O)[C@@H]2CSSC[C@@H]3NC(=O)[C@H](C(C)C)NC(=O)[C@H](CC(C)C)NC(=O)[C@H](CC(N)=O)NC(=O)[C@@H]4CCCN4C(=O)[C@H](CCCNC(=N)N)NC(=O)[C@H](CSSC[C@H](NC(=O)[C@@H](N)CC(=O)O)C(=O)N[C@@H](CC(C)C)C(=O)NCC(=O)N[C@@H](CCCNC(=N)N)C(=O)N[C@@H](CCSC)C(=O)N[C@@H](CCCNC(=N)N)C(=O)N[C@@H](CCCCN)C(=O)N2)NC(=O)[C@H](CSSC[C@@H](C(=O)N[C@@H](CCCCN)C(=O)N[C@@H](Cc2ccc(O)cc2)C(=O)N[C@H](C(=O)N[C@@H](Cc2ccccc2)C(N)=O)C(C)C)NC(=O)[C@H](Cc2c[nH]c4ccccc24)NC(=O)[C@H](CCCCN)NC(=O)[C@H](Cc2cnc[nH]2)NC(=O)[C@H]([C@@H](C)O)NC(=O)[C@H](CCCNC(=N)N)NC(=O)[C@H](CO)NC3=O)NC(=O)[C@H](CCCCN)NC(=O)[C@H](CC(=O)O)NC(=O)[C@H](CC(N)=O)NC(=O)[C@H](CC(=O)O)NC(=O)[C@@H]2CCCN2C1=O (H-DCLGRMRKCIPDNDKCCRPNLVCSRTHKWCKYVF-NH2; disulfide 2-17, 9-23, 16-30) | > 5
5 | CC[C@H](C)[C@@H]1NC(=O)[C@@H]2CSSC[C@@H]3NC(=O)[C@H](C(C)C)NC(=O)[C@H](CC(C)C)NC(=O)[C@H](CC(N)=O)NC(=O)[C@@H]4CCCN4C(=O)[C@H](CCCNC(=N)N)NC(=O)[C@H](CSSC[C@H](NC(=O)[C@@H](N)CC(=O)O)C(=O)N[C@@H](CC(C)C)C(=O)NCC(=O)N[C@@H](Cc4ccccc4)C(=O)N[C@@H](CCSC)C(=O)N[C@@H](CCCNC(=N)N)C(=O)N[C@@H](CCCCN)C(=O)N2)NC(=O)[C@H](CSSC[C@@H](C(=O)N[C@@H](CCCCN)C(=O)N[C@@H](Cc2ccc(O)cc2)C(=O)N[C@H](C(=O)N[C@@H](Cc2ccccc2)C(N)=O)C(C)C)NC(=O)[C@H](Cc2c[nH]c4ccccc24)NC(=O)[C@H](CCCCN)NC(=O)[C@H](Cc2cnc[nH]2)NC(=O)[C@H]([C@@H](C)O)NC(=O)[C@H](CCCNC(=N)N)NC(=O)[C@H](CO)NC3=O)NC(=O)[C@H](CCCCN)NC(=O)[C@H](CC(=O)O)NC(=O)[C@H](CC(N)=O)NC(=O)[C@H](CCCNC(=N)N)NC(=O)[C@@H]2CCCN2C1=O (H-DCLGFMRKCIPRNDKCCRPNLVCSRTHKWCKYVF-NH2; disulfide 2-17, 9-23, 16-30) | > 4.8
6 | CC[C@H](C)[C@@H]1NC(=O)[C@@H]2CSSC[C@@H]3NC(=O)[C@H](C(C)C)NC(=O)[C@H](CC(C)C)NC(=O)[C@H](CC(N)=O)NC(=O)[C@@H]4CCCN4C(=O)[C@H](CCCNC(=N)N)NC(=O)[C@H](CSSC[C@H](NC(=O)[C@@H](N)CC(=O)O)C(=O)N[C@@H](CC(C)C)C(=O)NCC(=O)N[C@@H](Cc4cccc5ccccc45)C(=O)N[C@@H](CCSC)C(=O)N[C@@H](CCCNC(=N)N)C(=O)N[C@@H](CCCCN)C(=O)N2)NC(=O)[C@H](CSSC[C@@H](C(=O)N[C@@H](CCCCN)C(=O)N[C@@H](Cc2ccc(O)cc2)C(=O)N[C@H](C(=O)N[C@@H](Cc2ccccc2)C(N)=O)C(C)C)NC(=O)[C@H](Cc2c[nH]c4ccccc24)NC(=O)[C@H](CCCCN)NC(=O)[C@H](Cc2c[nH]cn2)NC(=O)[C@H]([C@@H](C)O)NC(=O)[C@H](CCCNC(=N)N)NC(=O)[C@H](CO)NC3=O)NC(=O)[C@H](CCCCN)NC(=O)[C@H](CC(=O)O)NC(=O)[C@H](CC(N)=O)NC(=O)[C@H](CC(=O)O)NC(=O)[C@@H]2CCCN2C1=O | > 5
